Test results from ChEMBL document CHEMBL1140721, “Development of potent purine-derived nitrile inhibitors of the trypanosomal protease TbcatB” (J Med Chem, 2008).

Legend:
[1] = biological target: T1, Cathepsin B-like cysteine protease (Trypanosoma brucei, UniProt Q6R7Z5); assay: Inhibition of Trypanosoma brucei cathepsin B-like cysteine protease
T1 sequence (Q6R7Z5 whole entry): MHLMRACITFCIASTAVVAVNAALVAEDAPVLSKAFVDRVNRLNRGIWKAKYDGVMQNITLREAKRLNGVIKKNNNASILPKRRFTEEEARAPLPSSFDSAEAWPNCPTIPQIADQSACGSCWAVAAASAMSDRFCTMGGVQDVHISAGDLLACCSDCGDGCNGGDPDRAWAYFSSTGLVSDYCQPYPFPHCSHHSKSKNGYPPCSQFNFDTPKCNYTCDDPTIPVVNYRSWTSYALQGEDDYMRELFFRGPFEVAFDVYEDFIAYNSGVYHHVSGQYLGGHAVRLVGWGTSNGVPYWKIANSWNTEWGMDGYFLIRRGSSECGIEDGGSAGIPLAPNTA
How it was run: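 Recombinant TbcatB zymogen expressed in Pichia pastoris, purified by HIC and anion exchange, titrated with CA074; 35 nM final. Inhibitor preincubated 20 min at room temperature, then Z-Phe-Arg-AMC (10 µM final). Initial rate from fluorescence (ex 350/em 460 nm) over 10 min. Triplicate. Sigmoidal IC50 fit.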

Trypanosoma brucei = assay: Antitrypanosomal activity against Trypanosoma brucei; type: functional, organism-based
How it was run: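 Culture-adapted bloodstream T. brucei grown in HMI-9 with pen/strep, 10% heat-inactivated FBS and 10% Serum Plus at 37 °C, 5% CO2, diluted to 1 × 10^4 cells/mL. Inhibitor added from DMSO, 48 h at 37 °C, then 1 h room-temperature equilibration. Cell Titer Glo luminescence read after 8 min. Quadruplicate. IC50 by curve fitting. Values shift up to 10-fold with FBS lot.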

Procathepsin L = Procathepsin L (Homo sapiens, UniProt P07711); assay: Inhibition of human liver cathepsin L
Sequence of Procathepsin L (P07711 whole entry): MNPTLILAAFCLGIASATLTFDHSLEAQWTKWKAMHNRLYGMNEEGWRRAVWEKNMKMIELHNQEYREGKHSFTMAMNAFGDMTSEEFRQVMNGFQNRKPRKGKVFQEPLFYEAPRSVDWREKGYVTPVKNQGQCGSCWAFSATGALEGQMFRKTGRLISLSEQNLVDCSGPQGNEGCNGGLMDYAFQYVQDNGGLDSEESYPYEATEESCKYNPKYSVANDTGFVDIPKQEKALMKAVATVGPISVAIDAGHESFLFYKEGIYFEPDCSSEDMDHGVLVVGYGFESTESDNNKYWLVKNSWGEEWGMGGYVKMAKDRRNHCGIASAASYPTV
How it was run: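 Inhibitor preincubated 20 min at room temperature before Z-Phe-Arg-AMC (10 µM final). Initial rate from fluorescence (ex 350/em 460 nm) over 10 min. Quadruplicate. Sigmoidal IC50 fit.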

Cathepsin B = Cathepsin B (Homo sapiens, UniProt P07858); assay: Inhibition of human liver cathepsin B
How it was run: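 Human liver enzyme at 0.56 ng/mL final in sodium acetate pH 5.5 buffer with 4 mM DTT, 0.01% Triton X-100, 0.5 mM EDTA. 20 min room-temperature preincubation with inhibitor, then Z-Arg-Arg-AMC (10 µM final). Quadruplicate. Sigmoidal IC50 fit.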

IC50 [1] [µM] | IC50 (Trypanosoma brucei) [nM] | IC50 (Procathepsin L) [µM] | IC50 (Cathepsin B) [µM] | SMILES
2.8 | 260 | > 30 | > 30 | N#Cc1nc(NCc2ccccc2)c2ncn(Cc3cccc(C(F)(F)F)c3)c2n1
19 | 1200 | 13.5 | > 30 | N#Cc1nc(NCc2ccc(Cl)cc2)c2ncn(C3CCCC3)c2n1
